Laboratory results: ChEMBL document CHEMBL6121033, “N-Arylsulfonylated C-Homoaporphines as a New Class of Antiplatelet and Antimicrobial Agents” (ACS Med Chem Lett, 2025)
Values after ≈ are worked out from the molar mass of the structure shown. Active and inactive are the calls of the source. No cut-off for these calls is given here.

Columns and labels:
[1] = system: Bacillus subtilis; assay: Antibacterial activity against Bacillus subtilis MTCC 10619 assessed as inhibition of bacterial growth incubated for 24 hrs by serial dilution method; assay type: functional
Procedure, shortened: (§1)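 MIC found by serial dilution, with ampicillin as positive control. Strains were Gram-negative E. coli MTCC 443 and Gram-positive B. subtilis MTCC 10619. A first agar diffusion screen of all compounds and the control was run at a fixed 100 μg/mL.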

[2] = system: Escherichia coli; assay: Antibacterial activity against Escherichia coli MTCC 443 assessed as inhibition of bacterial growth incubated for 24 hrs by serial dilution method; assay type: functional; procedure, shortened: as §1
[3] = system: Aspergillus niger; assay: Antifungal activity against Aspergillus niger assessed as inhibition of fungal growth by agar well diffusion method; assay type: functional
[4] = system: Trichoderma reesei; assay: Antifungal activity against Trichoderma reesei assessed as inhibition of fungal growth by agar well diffusion method; assay type: functional
[5] = system: Macrophomina phaseolina; assay: Antifungal activity against Macrophomina phaseolina assessed as inhibition of fungal growth by agar well diffusion method; assay type: functional
[6] = system: Aspergillus niger; assay: Potency index, ratio of Ketaconazole MIC to test compound MIC for antifungal activity against Aspergillus niger assessed as inhibition of fungal growth by agar well diffusion method; assay type: functional
[7] = system: Plasma; assay: Antiplatelet aggregation activity in rabbit platelet-rich plasma assessed as inhibition of arachidonic acid-induced platelet aggregation by turbidimetric based Lumi-aggregometry; assay type: functional; details: Oryctolagus cuniculus
[8] = system: Plasma; assay: Potency index, ratio of Acetylsalicylic acid IC50 to test compound IC50 for antiplatelet aggregation activity in rabbit platelet-rich plasma assessed as inhibition of arachidonic acid-induced platelet aggregation by turbidimetric aggregometry analysis; assay type: functional, Oryctolagus cuniculus
[9] = system: Trichoderma reesei; assay: Potency index, ratio of Ketaconazole MIC to test compound MIC for antifungal activity against Trichoderma reesei assessed as inhibition of fungal growth by agar well diffusion method; assay type: functional

SMILES	Activity [1]	MIC [2] [µg/mL]	MIC [3] [µg/mL]	Activity [4]	Activity [5]	Ratio [6]	IC50 [7] [µg/mL]	Ratio [8]	MIC [1] [µg/mL]	Activity [2]	MIC [5] [µg/mL]	Ratio IC50 [8]	Ratio [9]	Activity [3]	MIC [4] [µg/mL]
COc1cc2c(cc1OC)-c1c(OCc3ccccc3)c(OC)cc3c1C(CC2)N(S(=O)(=O)c1ccc(C(C)(C)C)cc1)CC3 (stereo not given)	inactive	6.25 (≈ 9.96 µM)	12.5 (≈ 19.9 µM)	inactive	inactive	1	35 (≈ 55.7 µM)								
COc1cc2c(cc1OC)-c1c(OC)c(OC)cc3c1C(CC2)N(S(=O)(=O)c1ccccc1)CC3 (stereo not given)		12.5 (≈ 25.2 µM)	25 (≈ 50.4 µM)	inactive	inactive		15 (≈ 30.3 µM)	~3	50 (≈ 101 µM)						
COc1cc2c(cc1OC)-c1c(OC)c(OC)cc3c1C(CC2)N(S(=O)(=O)c1ccc([N+](=O)[O-])cc1)CC3 (stereo not given)	inactive		50 (≈ 92.5 µM)	inactive			30 (≈ 55.5 µM)			inactive	12.5 (≈ 23.1 µM)				
COc1cc2c(cc1OC)-c1c(OC)c(OCc3ccccc3)cc3c1C(CC2)N(S(=O)(=O)c1cccc(C(F)(F)F)c1)CC3 (stereo not given)		6.25 (≈ 9.77 µM)			inactive		7 (≈ 10.9 µM)		6.25 (≈ 9.77 µM)			3	1	inactive	6.25 (≈ 9.77 µM)
COc1cc2c(cc1OC)-c1c(OC)c(OCc3ccccc3)cc3c1C(CC2)N(S(=O)(=O)c1ccc([N+](=O)[O-])cc1)CC3 (stereo not given)	inactive	12.5 (≈ 20.3 µM)	50 (≈ 81.1 µM)				30 (≈ 48.6 µM)				12.5 (≈ 20.3 µM)		1		6.25 (≈ 10.1 µM)
CC1(C)S[C@@H]2[C@H](NC(=O)[C@H](N)c3ccccc3)C(=O)N2[C@H]1C(=O)O [AMPICILLIN]		12.5 (≈ 35.8 µM)							25 (≈ 71.5 µM)						
COc1cc2c(cc1OC)-c1c(OC)c(OC)cc3c1C(CC2)N(S(=O)(=O)c1cccc(C)c1)CC3 (stereo not given)		6.25 (≈ 12.3 µM)	12.5 (≈ 24.5 µM)		inactive	1	12.7 (≈ 24.8 µM)	~3	25 (≈ 49.1 µM)						12.5 (≈ 24.5 µM)
COc1cc2c(cc1OC)-c1c(OCc3ccccc3)c(OC)cc3c1C(CC2)N(S(=O)(=O)c1ccccc1)CC3 (stereo not given)	inactive		6.25 (≈ 10.9 µM)	inactive	inactive		12.7 (≈ 22.1 µM)	~3		inactive					
COc1cc2c(cc1OC)-c1c(OCc3ccccc3)c(OC)cc3c1C(CC2)N(S(=O)(=O)c1cccc(C)c1)CC3 (stereo not given)		3.12 (≈ 5.34 µM)	12.5 (≈ 21.3 µM)			1	12.7 (≈ 21.6 µM)	~3	3.12 (≈ 5.34 µM)		25 (≈ 42.7 µM)				12.5 (≈ 21.3 µM)
COc1cc2c(cc1OC)-c1c(OC)c(OC)cc3c1C(CC2)N(S(=O)(=O)c1ccc(C(C)(C)C)cc1)CC3 (stereo not given)		3.12 (≈ 5.66 µM)	100 (≈ 181 µM)	inactive			36.7 (≈ 66.4 µM)		12.5 (≈ 22.7 µM)		6.25 (≈ 11.3 µM)				
COc1cc2c(cc1OC)-c1c(OCc3ccccc3)c(OC)cc3c1C(CC2)N(S(=O)(=O)c1ccc([N+](=O)[O-])cc1)CC3 (stereo not given)		50 (≈ 81.1 µM)	25 (≈ 40.5 µM)	inactive			32.7 (≈ 53 µM)		12.5 (≈ 20.3 µM)		12.5 (≈ 20.3 µM)				
COc1cc2c(cc1OC)-c1c(OC)c(OCc3ccccc3)cc3c1C(CC2)N(S(=O)(=O)c1cccc(C)c1)CC3 (stereo not given)		50 (≈ 85.4 µM)					10.5 (≈ 17.9 µM)		25 (≈ 42.7 µM)		50 (≈ 85.4 µM)	>2		inactive	25 (≈ 42.7 µM)
CC(=O)N1CCN(c2ccc(OCC3COC(Cn4ccnc4)(c4ccc(Cl)cc4Cl)O3)cc2)CC1 (stereo not given) [KETOCONAZOLE]			12.5 (≈ 23.5 µM)								12.5 (≈ 23.5 µM)				6.25 (≈ 11.8 µM)
COc1cc2c(cc1OC)-c1c(OC)c(OCc3ccccc3)cc3c1C(CC2)N(S(=O)(=O)c1ccccc1)CC3 (stereo not given)				inactive	inactive		14.7 (≈ 25.6 µM)	~3	12.5 (≈ 21.9 µM)	inactive				inactive	
COc1cc2c(cc1OC)-c1c(OCc3ccccc3)c(OC)cc3c1C(CC2)N(S(=O)(=O)c1cccc(C(F)(F)F)c1)CC3 (stereo not given)		6.25 (≈ 9.77 µM)	25 (≈ 39.1 µM)				8 (≈ 12.5 µM)	~3	25 (≈ 39.1 µM)		12.5 (≈ 19.5 µM)				25 (≈ 39.1 µM)
COc1cc2c(cc1OC)-c1c(OC)c(OCc3ccccc3)cc3c1C(CC2)N(S(=O)(=O)c1ccc(C(C)(C)C)cc1)CC3 (stereo not given)			6.25 (≈ 9.96 µM)				35 (≈ 55.7 µM)		25 (≈ 39.8 µM)	inactive	25 (≈ 39.8 µM)				50 (≈ 79.6 µM)
CC(=O)Oc1ccccc1C(=O)O [ASPIRIN]							21.3 (≈ 118 µM)								
COc1cc2c(cc1OC)-c1c(OC)c(OC)cc3c1C(CC2)N(S(=O)(=O)c1cccc(C(F)(F)F)c1)CC3 (stereo not given)		25 (≈ 44.4 µM)	25 (≈ 44.4 µM)	inactive			9.6 (≈ 17 µM)	~3	100 (≈ 177 µM)		12.5 (≈ 22.2 µM)				
